Source: publication PMC9116722 (Cancer chemotherapy and pharmacology, 2022)

Test: Adverse events
Assay type: in vivo, human
Summary of the method: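 Patients with germline BRCA-mutated cancers, or BRCA-wildtype TNBC or platinum-refractory ovarian cancer, took oral drug continuously twice daily in 28-day cycles. There were nine dose levels from 50 to 500 mg BID under 3+3 escalation, run separately per cohort after the first DLT. Toxicities were graded by CTCAE v4.0, with DLTs assessed during cycle 1.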

## C[C@]1(c2nc3c(C(N)=O)cccc3[nH]2)CCCN1 [veliparib]
BRCAmut and BRCAwt combined
  Abdominal pain, Any Grade: 6 (6) number of patients (%)
  Abdominal pain, Grade 1: 3 (3) number of patients (%)
  Abdominal pain, Grade 2: 1 (1) number of patients (%)
  Abdominal pain, Grade 3: 2 (2) number of patients (%)
  Abdominal pain, Grade 4: 0 (0) number of patients (%)
  Alkaline phosphatase increased, Any Grade: 6 (6) number of patients (%)
  Alkaline phosphatase increased, Grade 1: 3 (3) number of patients (%)
  Alkaline phosphatase increased, Grade 2: 2 (2) number of patients (%)
  Alkaline phosphatase increased, Grade 3: 1 (1) number of patients (%)
  Alkaline phosphatase increased, Grade 4: 0 (0) number of patients (%)
  Anemia, Any Grade: 31 (32) number of patients (%)
  Anemia, Grade 1: 19 (19) number of patients (%)
  Anemia, Grade 2: 10 (10) number of patients (%)
  Anemia, Grade 3: 1 (1) number of patients (%)
  Anemia, Grade 4: 1 (1) number of patients (%)
  Anorexia, Any Grade: 20 (20) number of patients (%)
  Anorexia, Grade 1: 17 (17) number of patients (%)
  Anorexia, Grade 2: 3 (3) number of patients (%)
  Anorexia, Grade 3: 0 (0) number of patients (%)
  Anorexia, Grade 4: 0 (0) number of patients (%)
  Any adverse event, Any Grade: 92 (94) number of patients (%)
  Any adverse event, Grade 1: 86 (88) number of patients (%)
  Any adverse event, Grade 2: 54 (55) number of patients (%)
  Any adverse event, Grade 4: 3 (3) number of patients (%)
  Aspartate aminotransferase increased, Any Grade: 9 (9) number of patients (%)
  Aspartate aminotransferase increased, Grade 1: 8 (8) number of patients (%)
  Aspartate aminotransferase increased, Grade 2: 0 (0) number of patients (%)
  Aspartate aminotransferase increased, Grade 3: 1 (1) number of patients (%)
  Aspartate aminotransferase increased, Grade 4: 0 (0) number of patients (%)
  Constipation, Any Grade: 9 (9) number of patients (%)
  Constipation, Grade 1: 8 (8) number of patients (%)
  Constipation, Grade 2: 1 (1) number of patients (%)
  Constipation, Grade 3: 0 (0) number of patients (%)
  Constipation, Grade 4: 0 (0) number of patients (%)
  Diarrhea, Any Grade: 19 (19) number of patients (%)
  Diarrhea, Grade 1: 16 (16) number of patients (%)
  Diarrhea, Grade 2: 3 (3) number of patients (%)
  Diarrhea, Grade 3: 0 (0) number of patients (%)
  Diarrhea, Grade 4: 0 (0) number of patients (%)
  Dizziness, Any Grade: 9 (9) number of patients (%)
  Dizziness, Grade 1: 8 (8) number of patients (%)
  Dizziness, Grade 2: 1 (1) number of patients (%)
  Dizziness, Grade 3: 0 (0) number of patients (%)
  Dizziness, Grade 4: 0 (0) number of patients (%)
  Dry mouth, Any Grade: 8 (8) number of patients (%)
  Dry mouth, Grade 1: 8 (8) number of patients (%)
  Dry mouth, Grade 2: 0 (0) number of patients (%)
  Dry mouth, Grade 3: 0 (0) number of patients (%)
  Dry mouth, Grade 4: 0 (0) number of patients (%)
  Dysgeusia, Any Grade: 16 (16) number of patients (%)
  Dysgeusia, Grade 1: 16 (16) number of patients (%)
  Dysgeusia, Grade 2: 0 (0) number of patients (%)
  Dysgeusia, Grade 3: 0 (0) number of patients (%)
  Dysgeusia, Grade 4: 0 (0) number of patients (%)
  Dyspepsia, Any Grade: 6 (6) number of patients (%)
  Dyspepsia, Grade 1: 6 (6) number of patients (%)
  Dyspepsia, Grade 2: 0 (0) number of patients (%)
  Dyspepsia, Grade 3: 0 (0) number of patients (%)
  Dyspepsia, Grade 4: 0 (0) number of patients (%)
  Dyspnea, Any Grade: 5 (5) number of patients (%)
  Dyspnea, Grade 1: 2 (2) number of patients (%)
  Dyspnea, Grade 2: 1 (1) number of patients (%)
  Dyspnea, Grade 3: 1 (1) number of patients (%)
  Dyspnea, Grade 4: 1 (1) number of patients (%)
  Fatigue, Any Grade: 44 (45) number of patients (%)
  Fatigue, Grade 1: 33 (34) number of patients (%)
  Fatigue, Grade 2: 9 (9) number of patients (%)
  Fatigue, Grade 3: 2 (2) number of patients (%)
  Fatigue, Grade 4: 0 (0) number of patients (%)
  Headache, Any Grade: 9 (9) number of patients (%)
  Headache, Grade 1: 7 (7) number of patients (%)
  Headache, Grade 2: 1 (1) number of patients (%)
  Headache, Grade 3: 1 (1) number of patients (%)
  Headache, Grade 4: 0 (0) number of patients (%)
  Hyperglycemia, Any Grade: 10 (10) number of patients (%)
  Hyperglycemia, Grade 1: 9 (9) number of patients (%)
  Hyperglycemia, Grade 2: 1 (1) number of patients (%)
  Hyperglycemia, Grade 3: 0 (0) number of patients (%)
  Hyperglycemia, Grade 4: 0 (0) number of patients (%)
  Hyponatremia, Any Grade: 7 (7) number of patients (%)
  Hyponatremia, Grade 1: 7 (7) number of patients (%)
  Hyponatremia, Grade 2: 0 (0) number of patients (%)
  Hyponatremia, Grade 3: 0 (0) number of patients (%)
  Hyponatremia, Grade 4: 0 (0) number of patients (%)
  Hypophosphatemia, Any Grade: 8 (8) number of patients (%)
  Hypophosphatemia, Grade 1: 2 (2) number of patients (%)
  Hypophosphatemia, Grade 2: 4 (4) number of patients (%)
  Hypophosphatemia, Grade 3: 2 (2) number of patients (%)
  Hypophosphatemia, Grade 4: 0 (0) number of patients (%)
  Insomnia, Any Grade: 7 (7) number of patients (%)
  Insomnia, Grade 1: 6 (6) number of patients (%)
  Insomnia, Grade 2: 1 (1) number of patients (%)
  Insomnia, Grade 3: 0 (0) number of patients (%)
  Insomnia, Grade 4: 0 (0) number of patients (%)
  Lymphocyte count decreased, Any Grade: 37 (38) number of patients (%)
  Lymphocyte count decreased, Grade 1: 7 (7) number of patients (%)
  Lymphocyte count decreased, Grade 2: 15 (15) number of patients (%)
  Lymphocyte count decreased, Grade 3: 14 (14) number of patients (%)
  Lymphocyte count decreased, Grade 4: 1 (1) number of patients (%)
  Myalgia, Any Grade: 5 (5) number of patients (%)
  Myalgia, Grade 1: 4 (4) number of patients (%)
  Myalgia, Grade 2: 1 (1) number of patients (%)
  Myalgia, Grade 3: 0 (0) number of patients (%)
  Myalgia, Grade 4: 0 (0) number of patients (%)
  Nausea, Any Grade: 64 (65) number of patients (%)
  Nausea, Grade 1: 42 (43) number of patients (%)
  Nausea, Grade 2: 20 (20) number of patients (%)
  Nausea, Grade 3: 2 (2) number of patients (%)
  Nausea, Grade 4: 0 (0) number of patients (%)
  Neutrophil count decreased, Any Grade: 17 (17) number of patients (%)
  Neutrophil count decreased, Grade 1: 13 (13) number of patients (%)
  Neutrophil count decreased, Grade 2: 4 (4) number of patients (%)
  Neutrophil count decreased, Grade 3: 0 (0) number of patients (%)
  Neutrophil count decreased, Grade 4: 0 (0) number of patients (%)
  Platelet count decreased, Any Grade: 18 (18) number of patients (%)
  Platelet count decreased, Grade 1: 14 (14) number of patients (%)
  Platelet count decreased, Grade 2: 3 (3) number of patients (%)
  Platelet count decreased, Grade 3: 0 (0) number of patients (%)
  Platelet count decreased, Grade 4: 1 (1) number of patients (%)
  Vomiting, Any Grade: 32 (33) number of patients (%)
  Vomiting, Grade 1: 25 (26) number of patients (%)
  Vomiting, Grade 2: 7 (7) number of patients (%)
  White blood cell decreased, Any Grade: 27 (28) number of patients (%)
  White blood cell decreased, Grade 1: 20 (20) number of patients (%)
  White blood cell decreased, Grade 2: 7 (7) number of patients (%)
  White blood cell decreased, Grade 3: 0 (0) number of patients (%)
  White blood cell decreased, Grade 4: 0 (0) number of patients (%)
BRCAmut group
  grade 3/4 decreased lymphocyte count: 14%
  incidence of grade 3/4 toxicity: 24%
BRCAmut, DL1 50/50 mg AM/PM
  Abdominal pain, Grade 3: 0 number of patients (%)
  Alkaline phosphatase increased, Grade 3: 1 (14) number of patients (%)
  Anemia, Grade 3: 0 number of patients (%)
  Anemia, Grade 4: 0 number of patients (%)
  Any Grade 3/4 toxicity: 1 (14) number of patients (%)
  Any Grade 3 toxicity: 1 (14) number of patients (%)
  Any Grade 4 toxicity: 0 number of patients (%)
  Appendicitis, Grade 3: 0 number of patients (%)
  Aspartate aminotransferase increased, Grade 3: 1 (14) number of patients (%)
  Dehydration, Grade 3: 0 number of patients (%)
  Dyspnea, Grade 4: 0 number of patients (%)
  Fatigue, Grade 3: 0 number of patients (%)
  Headache, Grade 3: 0 number of patients (%)
  Hypophosphatemia, Grade 3: 0 number of patients (%)
  Lymphocyte count decreased, Grade 3: 0 number of patients (%)
  Lymphocyte count decreased, Grade 4: 0 number of patients (%)
  Nausea, Grade 3: 0 number of patients (%)
  Platelet count decreased, Grade 4: 0 number of patients (%)
  Thromboembolic event, Grade 3: 0 number of patients (%)
  Thromboembolic event, Grade 4: 0 number of patients (%)
  Urinary tract infection, Grade 3: 0 number of patients (%)
BRCAmut, DL2 100/50 mg AM/PM
  Abdominal pain, Grade 3: 0 number of patients (%)
  Alkaline phosphatase increased, Grade 3: 0 number of patients (%)
  Anemia, Grade 3: 0 number of patients (%)
  Anemia, Grade 4: 0 number of patients (%)
  Any Grade 3/4 toxicity: 1 (33) number of patients (%)
  Any Grade 3 toxicity: 0 number of patients (%)
  Any Grade 4 toxicity: 1 (33) number of patients (%)
  Appendicitis, Grade 3: 0 number of patients (%)
  Aspartate aminotransferase increased, Grade 3: 0 number of patients (%)
  Dehydration, Grade 3: 0 number of patients (%)
  Dyspnea, Grade 4: 0 number of patients (%)
  Fatigue, Grade 3: 0 number of patients (%)
  Headache, Grade 3: 0 number of patients (%)
  Hypophosphatemia, Grade 3: 0 number of patients (%)
  Lymphocyte count decreased, Grade 3: 0 number of patients (%)
  Lymphocyte count decreased, Grade 4: 0 number of patients (%)
  Nausea, Grade 3: 0 number of patients (%)
  Platelet count decreased, Grade 4: 0 number of patients (%)
  Thromboembolic event, Grade 3: 0 number of patients (%)
  Thromboembolic event, Grade 4: 1 (33) number of patients (%)
  Urinary tract infection, Grade 3: 0 number of patients (%)
BRCAmut, DL3 100/100 mg AM/PM
  Abdominal pain, Grade 3: 0 number of patients (%)
  Alkaline phosphatase increased, Grade 3: 0 number of patients (%)
